Reference: ChEMBL document CHEMBL1153089, “Synthesis, antibacterial activities and molecular docking studies of peptide and Schiff bases as targeted antibiotics” (Bioorg Med Chem, 2009)
Converted amounts (≈) assume the structure as drawn. Blank lines part the entries; values can stand above or below the molecule they belong to.

Tests used:
[1] = target: T1, 3-oxoacyl-[acyl-carrier-protein] synthase 3 (Escherichia coli, UniProt C3TDZ2); test: Inhibition of Escherichia coli Beta-ketoacyl-ACP synthase III expressed in Escherichia coli BL21 (DE3) by liquid scintillation counting
T1 sequence (C3TDZ2 whole entry): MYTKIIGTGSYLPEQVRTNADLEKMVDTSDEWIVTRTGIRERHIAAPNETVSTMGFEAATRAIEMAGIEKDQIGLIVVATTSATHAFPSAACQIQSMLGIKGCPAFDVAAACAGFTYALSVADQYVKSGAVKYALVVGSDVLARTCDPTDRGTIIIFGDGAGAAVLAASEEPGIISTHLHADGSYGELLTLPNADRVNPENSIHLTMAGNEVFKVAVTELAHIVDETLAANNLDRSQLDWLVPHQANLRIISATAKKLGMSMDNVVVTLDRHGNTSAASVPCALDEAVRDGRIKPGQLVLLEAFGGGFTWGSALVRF
Summary of the method: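 His-tagged E. coli KAS III from pET30 in BL21(DE3), purified on Ni-NTA and stored in 20 mM Tris pH 7.6, 100 mM NaCl, 1 mM DTT, 20% glycerol. The radiometric assay precipitated product with ice-cold 10% TCA and redissolved it in 0.5 M NaOH. ³H incorporation was counted by liquid scintillation. Inhibitors were added from DMSO stock, with final DMSO ≤2%. IC50 was determined.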

Pseudomonas aeruginosa = test: Antimicrobial activity against Pseudomonas aeruginosa ATCC 13525 after 24 hrs by MTT assay; format: functional; conditions: ATCC 13525, 24 h
Summary of the method: (§1)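 MIC by broth microdilution in Mueller–Hinton medium. Compounds were serially diluted in DMSO in the medium. Inoculum was about 10⁵ cfu/mL. Plates were incubated at 37 °C for 24 h. MIC was read visually with MTT colorimetric staining.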

Escherichia coli = test: Antimicrobial activity against Escherichia coli ATCC 35218 after 24 hrs by MTT assay; format: functional; conditions: ATCC 35218, 24 h; summary of the method: as §1
Bacillus subtilis = test: Antimicrobial activity against Bacillus subtilis ATCC 6633 after 24 hrs by MTT assay; format: functional; conditions: ATCC 6633, 24 h; summary of the method: as §1
Staphylococcus aureus = test: Antimicrobial activity against Staphylococcus aureus ATCC 6538 after 24 hrs by MTT assay; format: functional; conditions: ATCC 6538, 24 h; summary of the method: as §1

Compound: O=C(NCC/N=C/c1c(O)ccc2ccccc12)c1ccccc1O
- IC50 [1]: 29.2 µM

Compound: O=C(NCC/N=C/c1cc(Cl)cc(Cl)c1O)c1ccccc1O
- IC50 [1]: 7.08 µM
- MIC (Pseudomonas aeruginosa): > 50 µg/mL
- MIC (Escherichia coli): 1.56 µg/mL (≈ 4.42 µM)
- MIC (Bacillus subtilis): 3.13 µg/mL (≈ 8.86 µM)
- MIC (Staphylococcus aureus): > 50 µg/mL

Compound: O=C(NCCCCCC/N=C/c1cc(F)ccc1O)c1ccccc1O
- IC50 [1]: 112 µM

Compound: O=C(NCCNC(=O)c1ccccc1O)c1ccccc1O
- IC50 [1]: 55 µM

Compound: O=C(NCCCCCC/N=C/c1cc(Br)ccc1O)c1ccccc1O
- IC50 [1]: 29.9 µM

Compound: Oc1ccccc1/C=N/CCCCCC/N=C/c1ccccc1O
- IC50 [1]: 44.6 µM

Compound: O=C(NCCCC/N=C/c1cc(Cl)cc(Cl)c1O)c1ccccc1O
- IC50 [1]: 7.74 µM

Compound: O=C(NCCCCCC/N=C/c1ccccc1O)c1ccccc1O
- IC50 [1]: 65.1 µM

Compound: O=C(NCCCC/N=C/c1cc(Br)cc(Br)c1O)c1ccccc1O
- IC50 [1]: 6.61 µM

Compound: O=C(NCCCCCC/N=C/c1cc(I)ccc1O)c1ccccc1O
- IC50 [1]: 56.9 µM

Compound: O=C(NCC/N=C/c1cc(Cl)ccc1O)c1ccccc1O
- IC50 [1]: 8.69 µM

Compound: O=C(NCC/N=C/c1ccccc1O)c1ccccc1O
- IC50 [1]: 25.5 µM

Compound: O=C(NCCC/N=C/c1cc(Br)ccc1O)c1ccccc1O
- IC50 [1]: 0.875 µM
- MIC (Pseudomonas aeruginosa): 3.13 µg/mL (≈ 8.3 µM)
- MIC (Escherichia coli): 0.39 µg/mL (≈ 1.03 µM)
- MIC (Bacillus subtilis): 1.56 µg/mL (≈ 4.14 µM)
- MIC (Staphylococcus aureus): 3.13 µg/mL (≈ 8.3 µM)

Compound: O=C(NCCCCCC/N=C/c1cc(Br)cc(Br)c1O)c1ccccc1O
- IC50 [1]: 12.5 µM

Compound: O=C(NCCCNC(=O)c1ccccc1O)c1ccccc1O
- IC50 [1]: 41.8 µM

Compound: O=C(NCCCCNC(=O)c1ccccc1O)c1ccccc1O
- IC50 [1]: 38.3 µM

Compound: O=C(NCCCCCC/N=C/c1cc(Cl)cc(Cl)c1O)c1ccccc1O
- IC50 [1]: > 122 µM

Compound: O=C(NCCC/N=C/c1c(O)ccc2ccccc12)c1ccccc1O
- IC50 [1]: 8.61 µM
- MIC (Pseudomonas aeruginosa): 12.5 µg/mL (≈ 35.9 µM)
- MIC (Escherichia coli): > 50 µg/mL
- MIC (Bacillus subtilis): 25 µg/mL (≈ 71.8 µM)
- MIC (Staphylococcus aureus): 25 µg/mL (≈ 71.8 µM)

Compound: O=C(NCCCCCC/N=C/c1cc(I)cc(I)c1O)c1ccccc1O
- IC50 [1]: 25.8 µM

Compound: O=C(NCCCCCC/N=C/c1c(O)ccc2ccccc12)c1ccccc1O
- IC50 [1]: > 128 µM

Compound: O=C(NCCCC/N=C/c1cc(I)cc(I)c1O)c1ccccc1O
- IC50 [1]: 11.1 µM

Compound: O=C(NCCCC/N=C/c1ccccc1O)c1ccccc1O
- IC50 [1]: 43.4 µM

Compound: O=C(NCC/N=C/c1cc(I)ccc1O)c1ccccc1O
- IC50 [1]: 2.75 µM
- MIC (Pseudomonas aeruginosa): > 50 µg/mL
- MIC (Escherichia coli): 25 µg/mL (≈ 60.9 µM)
- MIC (Bacillus subtilis): > 50 µg/mL
- MIC (Staphylococcus aureus): 25 µg/mL (≈ 60.9 µM)

Compound: Oc1ccccc1/C=N/CCC/N=C/c1ccccc1O
- IC50 [1]: 43.4 µM

Compound: O=C(NCCCC/N=C/c1cc(I)ccc1O)c1ccccc1O
- IC50 [1]: 1.48 µM
- MIC (Pseudomonas aeruginosa): 3.13 µg/mL (≈ 7.14 µM)
- MIC (Escherichia coli): 6.25 µg/mL (≈ 14.3 µM)
- MIC (Bacillus subtilis): 1.56 µg/mL (≈ 3.56 µM)
- MIC (Staphylococcus aureus): > 50 µg/mL

Compound: O=C(NCCCCCC/N=C/c1cc(Cl)ccc1O)c1ccccc1O
- IC50 [1]: 26.7 µM

Compound: O=C(NCCC/N=C/c1cc(Br)cc(Br)c1O)c1ccccc1O
- IC50 [1]: 13.8 µM

Compound: O=C(NCCC/N=C/c1cc(I)cc(I)c1O)c1ccccc1O
- IC50 [1]: 23.5 µM

Now from value to molecule:

- IC50 [1]: 19.2 µM
Compound: O=C(NCCCC/N=C/c1cc(F)ccc1O)c1ccccc1O

- IC50 [1]: > 186 µM
Compound: Oc1ccccc1/C=N/CC/N=C/c1ccccc1O

- IC50 [1]: 4.93 µM
- MIC (Pseudomonas aeruginosa): > 50 µg/mL
- MIC (Escherichia coli): 25 µg/mL (≈ 75.1 µM)
- MIC (Bacillus subtilis): > 50 µg/mL
- MIC (Staphylococcus aureus): > 50 µg/mL
Compound: O=C(NCCC/N=C/c1cc(Cl)ccc1O)c1ccccc1O

- IC50 [1]: 23.7 µM
Compound: O=C(NCC/N=C/c1cc(I)cc(I)c1O)c1ccccc1O

- IC50 [1]: 16 µM
Compound: O=C(NCCCC/N=C/c1cc(Br)ccc1O)c1ccccc1O

- IC50 [1]: 1.22 µM
- MIC (Pseudomonas aeruginosa): 12.5 µg/mL (≈ 28.3 µM)
- MIC (Escherichia coli): 6.25 µg/mL (≈ 14.1 µM)
- MIC (Bacillus subtilis): 1.56 µg/mL (≈ 3.53 µM)
- MIC (Staphylococcus aureus): 12.5 µg/mL (≈ 28.3 µM)
Compound: O=C(NCC/N=C/c1cc(Br)cc(Br)c1O)c1ccccc1O

- IC50 [1]: 6.69 µM
- MIC (Pseudomonas aeruginosa): 12.5 µg/mL (≈ 36 µM)
- MIC (Escherichia coli): > 50 µg/mL
- MIC (Bacillus subtilis): 25 µg/mL (≈ 72.1 µM)
- MIC (Staphylococcus aureus): 25 µg/mL (≈ 72.1 µM)
Compound: O=C(NCCCC/N=C/c1cc(Cl)ccc1O)c1ccccc1O

- IC50 [1]: 34.2 µM
Compound: O=C(NCC/N=C/c1cc(F)ccc1O)c1ccccc1O

- IC50 [1]: 7.49 µM
Compound: O=C(NCCC/N=C/c1cc(Cl)cc(Cl)c1O)c1ccccc1O

- IC50 [1]: 17.1 µM
Compound: O=C(NCC/N=C/c1cc(Br)ccc1O)c1ccccc1O

- IC50 [1]: 5.56 µM
- MIC (Pseudomonas aeruginosa): 1.56 µg/mL (≈ 4.93 µM)
- MIC (Escherichia coli): 3.13 µg/mL (≈ 9.89 µM)
- MIC (Bacillus subtilis): 25 µg/mL (≈ 79 µM)
- MIC (Staphylococcus aureus): 1.56 µg/mL (≈ 4.93 µM)
Compound: O=C(NCCC/N=C/c1cc(F)ccc1O)c1ccccc1O

- IC50 [1]: 41.9 µM
Compound: O=C(NCCC/N=C/c1ccccc1O)c1ccccc1O

- IC50 [1]: 3.54 µM
- MIC (Pseudomonas aeruginosa): 6.25 µg/mL (≈ 14.7 µM)
- MIC (Escherichia coli): 3.13 µg/mL (≈ 7.38 µM)
- MIC (Bacillus subtilis): 25 µg/mL (≈ 58.9 µM)
- MIC (Staphylococcus aureus): > 50 µg/mL
Compound: O=C(NCCC/N=C/c1cc(I)ccc1O)c1ccccc1O

- IC50 [1]: 44 µM
Compound: Oc1ccccc1/C=N/CCCC/N=C/c1ccccc1O

- IC50 [1]: 8.55 µM
Compound: O=C(NCCCC/N=C/c1c(O)ccc2ccccc12)c1ccccc1O

- IC50 [1]: > 140 µM
Compound: O=C(NCCCCCCNC(=O)c1ccccc1O)c1ccccc1O
